Results pooled from the literature.
ABL1 non-phosphorylated: Tyrosine-protein kinase ABL1, non-phosphorylated (ABL1, Homo sapiens, UniProt P00519)
ABL1 E255K phosphorylated: Tyrosine-protein kinase ABL1, phosphorylated (ABL1, Homo sapiens, UniProt P00519, E255K)
ABL1 Q252H phosphorylated: Tyrosine-protein kinase ABL1, phosphorylated (ABL1, Homo sapiens, UniProt P00519, Q252H)
ABL1 phosphorylated: Tyrosine-protein kinase ABL1, phosphorylated (ABL1, Homo sapiens, UniProt P00519)

| SMILES | target | assay | conditions | remaining binding [%] |
| --- | --- | --- | --- | --- |
| O=C(Nc1c[nH]nc1C(=O)NC1CCNCC1)c1cc(F)cc(F)c1 | ABL1 non-phosphorylated | binding, competition with immobilised ligand | 1 µM | 98 |
| COc1cnc(Nc2cccc(S(N)(=O)=O)c2)nc1N1CCN(c2ccccc2)CC1 | Tyrosine-protein kinase ABL1, phosphorylated (ABL1, Homo sapiens, UniProt P00519, Y253F) | binding, competition with immobilised ligand | 1 µM | 73 |
| O=C(O)[C@@H]1[C@@H](Cn2nnc3ccccc3c2=O)CC[C@H]1C(=O)c1ccc(OCCC2CCOCC2)cc1 | ABL1 E255K phosphorylated | binding, competition with immobilised ligand | 1 µM | 84 |
| O=C(c1ccc(Nc2ncc(Cl)c(-c3cc4ccccc4s3)n2)cc1)N1CCC(N2CCCC2)CC1 | Tyrosine-protein kinase ABL1, phosphorylated (ABL1, Homo sapiens, UniProt P00519, M351T) | binding, competition with immobilised ligand | 1 µM | 12 |
| CN(C)C(=O)Cn1cc(-c2nc(C3(c4ccc(-c5cnc(N)nc5)cc4)CC3)no2)cn1 | Tyrosine-protein kinase ABL1, non-phosphorylated (ABL1, Homo sapiens, UniProt P00519, F317L) | cell-free assay, competition with immobilised ligand | 1 µM | 55 |
| Nc1ncc2c(n1)-c1c([nH]c3ccc(C#CC4CC4)cc13)CCCC2 | Tyrosine-protein kinase ABL1, non-phosphorylated (ABL1, Homo sapiens, UniProt P00519, F317I) | binding, competition with immobilised ligand | 1 µM | 84 |
| O=C(c1ccc(Nc2nccc(-c3cc4ccccc4s3)n2)cc1)N1CCC(N2CCCC2)CC1 | ABL1 Q252H phosphorylated | binding, competition with immobilised ligand | 1 µM | 6.4 |
| C[C@H](c1ccc(F)cc1)N(Cc1cccc(C(=O)O)c1)C(=O)c1cnc2ccccc2c1 | Tyrosine-protein kinase ABL1, non-phosphorylated (ABL1, Homo sapiens, UniProt P00519, T315I) | cell-free assay, competition with immobilised ligand | 1 µM | 85 |
| c1cncc(-c2cccc(Nc3nccc(NC4CCCCC4)n3)c2)c1 | ABL1 E255K phosphorylated | binding, competition with immobilised ligand | 10 µM | 14 |
| COc1ncc2cc3ccccc3nc2c1C#N | ABL1 E255K phosphorylated | cell-free assay, competition with immobilised ligand | 5 µM | 100 |
| O=C1NC(c2ccccn2)Sc2ccccc21 (stereo not drawn) | ABL1 phosphorylated | cell-free assay, competition with immobilised ligand | 1 µM | 72 |
| O=C(NCCCN1CCOCC1)c1ccc(Nc2nccc(-c3cc4ccccc4s3)n2)cc1 | ABL1 Q252H phosphorylated | binding, competition with immobilised ligand | 1 µM | 58 |
| N[C@@H]1CCN(c2nccc(-c3cnn4ncccc34)n2)C1 | ABL1 phosphorylated | binding | 1 µM | 95 |
| O=C(Nc1cccnn1)N1CC(C/C=C/c2cncc(Oc3ccc(C(F)(F)F)cn3)n2)C1 | Tyrosine-protein kinase ABL1, phosphorylated (ABL1, Homo sapiens, UniProt P00519, F317I) | cell-free assay, competition with immobilised ligand | 1 µM | 67 |
| CNC(=O)[C@@H]1CC[C@@H](n2c(-c3ccc4cnccc4c3)nc3ccc(C(=O)NCc4cccc(C(N)=O)c4)cc32)C1 | ABL1 E255K phosphorylated | binding, competition with immobilised ligand | 1 µM | 100 |
| CN(CCCC(F)(F)F)c1nccc(-c2cnn3ncccc23)n1 | Tyrosine-protein kinase ABL1 (ABL1, Homo sapiens, UniProt P00519, M351T) | binding | 1 µM | 100 |
| C=CC(=O)N1CCC(C(=O)NCC(=O)N2CCN(c3nc(-c4cnc(N)nc4C(F)F)nc(N4CCOCC4)n3)CC2)CC1 | ABL1 E255K phosphorylated | binding, competition with immobilised ligand | 1 µM | 87 |
| Cc1cc(C)c(-n2ccn3nc(-c4cccnc4)cc23)cc1NC(=O)c1cc(C#N)cc(S(F)(F)(F)(F)F)c1 | Tyrosine-protein kinase ABL1, phosphorylated (ABL1, Homo sapiens, UniProt P00519, F317L) | cell-free assay, competition with immobilised ligand | 0.1 µM | 63.3 |
| Cc1cnc(Nc2ccc(C(=O)N3CCC(N4CCCC4)CC3)cc2)nc1-c1cc2ccccc2s1 | ABL1 phosphorylated | binding, competition with immobilised ligand | 1 µM | 1.6 |
| O=C(NCc1ncc(C(F)(F)F)cc1Cl)c1ccc2c(c1)C1(CCS(=O)(=O)CC1)[C@H](C1CC1)N2S(=O)(=O)c1ccc(F)cc1 | ABL1 Q252H phosphorylated | cell-free assay, competition with immobilised ligand | 1 µM | 70 |
| CN(C)c1nccc(-c2cnc3ncccn23)n1 | ABL1 non-phosphorylated | binding, competition with immobilised ligand | 1 µM | 84 |
